Assay results: ChEMBL document CHEMBL1150856, “Trypanocidal withanolides and withanolide glycosides from Dunalia brachyacantha” (2001)
Activity calls are given as the source filed them. The rule behind the calls is not given here.

Key:
Shigella flexneri [1] = assay: Antibacterial activity against Shigella flexneri […] at 0.0625 mg/mL after 18 hrs; type: functional, organism-based
Escherichia coli = assay: Antibacterial activity against Escherichia coli ATCC 8739 at 0.0312 mg/mL after 18 hrs; type: functional, organism-based
Leishmania braziliensis [2] = assay: Antiparasitic activity against Leishmania braziliensis MHOM/BR/75/M2903 at 10 ug/mL after 72 hrs; type: functional
Outline: (§1)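 Promastigotes at 50 000 parasites/mL, 27 °C, 72 h, with compound at final 50, 25, 10, 1 and 0.1 μg/mL. Compound dissolved in medium plus DMSO (final DMSO under 0.1%) and filter-sterilised (0.22 μm). Triplicate wells. Activity was judged by inverted phase-contrast microscopy of a culture drop against untreated and pentamidine controls.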

Trypanosoma cruzi [3] = assay: Antiparasitic activity against Trypanosoma cruzi Tulahuen epimastigotes at 25 ug/mL after 48 hrs; type: functional
Leishmania donovani [4] = assay: Antiparasitic activity against Leishmania donovani MHOM/IN/83/HS70 at 25 ug/mL after 72 hrs; type: functional, organism-based; outline: as §1
Leishmania donovani [5] = assay: Antiparasitic activity against Leishmania donovani MHOM/IN/83/HS70 at 50 ug/mL after 72 hrs; type: functional, organism-based; outline: as §1
Staphylococcus aureus [6] = assay: Antibacterial activity against Staphylococcus aureus ATCC 25923/6538 at 0.0312 mg/mL after 18 hrs; type: functional, organism-based
Leishmania braziliensis [7] = assay: Antiparasitic activity against Leishmania braziliensis MHOM/BR/75/M2903 at 1 ug/mL after 72 hrs; type: functional; outline: as §1
Leishmania donovani [8] = assay: Antiparasitic activity against Leishmania donovani MHOM/IN/83/HS70 at 1 ug/mL after 72 hrs; type: functional; outline: as §1
Bacillus subtilis = assay: Antibacterial activity against Bacillus subtilis ATCC 6633 at 0.0312 mg/mL after 18 hrs; type: functional, organism-based
Leishmania braziliensis [9] = assay: Antiparasitic activity against Leishmania braziliensis MHOM/BR/75/M2903 at 50 ug/mL after 72 hrs; type: functional, organism-based; outline: as §1
Leishmania donovani [10] = assay: Antiparasitic activity against Leishmania donovani MHOM/IN/83/HS70 at 10 ug/mL after 72 hrs; type: functional; outline: as §1
Trypanosoma cruzi [11] = assay: Antiparasitic activity against Trypanosoma cruzi Tulahuen epimastigotes at 0.1 ug/mL after 48 hrs; type: functional
Outline: (§2)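 Epimastigotes in LIT medium with 10% fetal calf serum, inoculum 10⁶ cells/mL, 28 °C. Samples were dissolved in DMSO and medium to final 50, 20, 10, 1 and 0.1 μg/mL (final DMSO under 0.5%). Triplicate. After 48 h, parasites were counted by haemocytometer and compared with untreated and pentamidine controls.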

Trypanosoma cruzi [12] = assay: Antiparasitic activity against Trypanosoma cruzi Tulahuen epimastigotes at 50 ug/mL after 48 hrs; type: functional; outline: as §2
Leishmania amazonensis [13] = assay: Antiparasitic activity against Leishmania amazonensis IFLA/BR/67/PH8 at 25 ug/mL after 72 hrs; type: functional, organism-based; outline: as §1
Leishmania amazonensis [14] = assay: Antiparasitic activity against Leishmania amazonensis IFLA/BR/67/PH8 at 10 ug/mL after 72 hrs; type: functional; outline: as §1
Trypanosoma cruzi [15] = assay: Antiparasitic activity against Trypanosoma cruzi Tulahuen epimastigotes at 10 ug/mL after 48 hrs; type: functional; outline: as §2
Shigella flexneri [16] = assay: Antibacterial activity against Shigella flexneri […] at 0.0312 mg/mL after 18 hrs; type: functional, organism-based
Leishmania amazonensis [17] = assay: Antiparasitic activity against Leishmania amazonensis IFLA/BR/67/PH8 at 1 ug/mL after 72 hrs; type: functional; outline: as §1
Leishmania donovani [18] = assay: Antiparasitic activity against Leishmania donovani MHOM/IN/83/HS70 at 0.1 ug/mL after 72 hrs; type: functional; outline: as §1
Leishmania amazonensis [19] = assay: Antiparasitic activity against Leishmania amazonensis IFLA/BR/67/PH8 at 0.1 ug/mL after 72 hrs; type: functional; outline: as §1
Trypanosoma cruzi [20] = assay: Antiparasitic activity against Trypanosoma cruzi Tulahuen epimastigotes at 1 ug/mL after 48 hrs; type: functional; outline: as §2
Leishmania braziliensis [21] = assay: Antiparasitic activity against Leishmania braziliensis MHOM/BR/75/M2903 at 0.1 ug/mL after 72 hrs; type: functional; outline: as §1
Leishmania braziliensis [22] = assay: Antiparasitic activity against Leishmania braziliensis MHOM/BR/75/M2903 at 25 ug/mL after 72 hrs; type: functional, organism-based; outline: as §1
Leishmania amazonensis [23] = assay: Antiparasitic activity against Leishmania amazonensis IFLA/BR/67/PH8 at 50 ug/mL after 72 hrs; type: functional, organism-based; outline: as §1
Staphylococcus aureus [24] = assay: Antibacterial activity against Staphylococcus aureus ATCC 25923/6538 at 0.0625 mg/mL after 18 hrs; type: functional, organism-based

Compound | Activity (Leishmania braziliensis [2]) | Activity (Trypanosoma cruzi [3]) | Activity (Leishmania donovani [4]) | Activity (Leishmania donovani [5]) | Activity (Leishmania braziliensis [9]) | Activity (Leishmania donovani [10]) | Activity (Trypanosoma cruzi [12]) | Activity (Leishmania amazonensis [13]) | Activity (Leishmania amazonensis [14]) | Activity (Trypanosoma cruzi [15]) | Activity (Leishmania braziliensis [22]) | Activity (Leishmania amazonensis [23]) | further results
CC(=O)OC[C@]12CC[C@H]3[C@@H](CC=C4[C@@H](O)C=CC(=O)[C@@]43C)[C@@H]1CC[C@@H]2[C@@](C)(O)[C@H]1CC(C)=C(C)C(=O)O1 | Active | Active | Active | Active | Active | Active | Active | Active | Active | 75% | Active | Active | Activity (Shigella flexneri [1]): inactive; Activity (Escherichia coli): inactive; Activity (Staphylococcus aureus [6]): inactive; Activity (Leishmania braziliensis [7]): 50%; Activity (Leishmania donovani [8]): 75%; Activity (Bacillus subtilis): inactive; Activity (Trypanosoma cruzi [11]): 0%; Activity (Shigella flexneri [16]): inactive; Activity (Leishmania amazonensis [17]): 75%; Activity (Leishmania donovani [18]): 0%; Activity (Leishmania amazonensis [19]): 0%; Activity (Trypanosoma cruzi [20]): 0%; Activity (Leishmania braziliensis [21]): 0%; Activity (Staphylococcus aureus [24]): inactive
CC(=O)OC[C@]12CC[C@H]3[C@@H](C[C@H]4O[C@]45[C@@H](O)C=CC(=O)[C@]35C)[C@@H]1CC[C@@H]2[C@@](C)(O)[C@H]1CC(C)=C(C)C(=O)O1 | 50% | 0% | Active | Active | Active | 75% | 50% | Active | 75% | 0% | Active | Active | –
N=C(N)c1ccc(OCCCCCOc2ccc(C(=N)N)cc2)cc1 | Active | – | – | – | – | Active | – | – | Active | Active | – | – | –
